OX1R antag-1: OX1R (human) antagonism | 330,000 compounds, 1.8% hits | OX1R-expressing cells, FRET antagonist read-out | inhibition, % at 6.6 µM; in the data active means inhibition mostly above about 38%, no sharp cut-off; inactive means mostly below about 40%;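 further: 0% = agonist challenge alone and 100% = reference antagonist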
Target sequence (O43613 whole entry, looked up): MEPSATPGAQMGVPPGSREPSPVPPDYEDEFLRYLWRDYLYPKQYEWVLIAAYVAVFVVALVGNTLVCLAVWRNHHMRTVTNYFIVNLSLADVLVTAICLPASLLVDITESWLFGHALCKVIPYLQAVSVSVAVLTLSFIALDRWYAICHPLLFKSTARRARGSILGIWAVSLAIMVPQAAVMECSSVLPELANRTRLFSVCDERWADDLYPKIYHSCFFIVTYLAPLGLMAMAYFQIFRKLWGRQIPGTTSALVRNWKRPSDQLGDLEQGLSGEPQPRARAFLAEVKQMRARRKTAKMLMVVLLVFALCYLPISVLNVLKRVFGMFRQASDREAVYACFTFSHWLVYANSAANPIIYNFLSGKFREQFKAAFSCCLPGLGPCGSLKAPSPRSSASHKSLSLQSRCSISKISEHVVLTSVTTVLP
TAAR1 agonist: agonists of human TAAR1 | 360,000 compounds, 0.99% hits | AID 624467 | activation, % at 3 µM | CHO RD-HGA16 TAAR1, Fluo-8 calcium fluorescence; vehicle wells 0%, saturating PEA agonist 100% | Q96RJ0;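 active means activation above the mean activation of all test compounds in the run plus 3 SD, cut at about 38% in these data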
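Test system: RD-HGA16 (CHO) cells co-expressing Gα16 and hTAAR1 / Benchmarks: DMSO vehicle as 0%, PEA at EC100 as 100% / Repeats: no replicates (n 1) / Measure: % activation from peak over basal fluorescence ratio, DMSO-to-PEA scaled / Timing: 17-24 h plating, Fluo-8 75 min 37 °C, 30 min RT / Technique: kinetic Fluo-8 calcium fluorescence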
TAAR1 antagonist: human TAAR1 antagonism; 360,000 compounds, 1.5% hits; AID 624466; inhibition, % at 3 µM; Q96RJ0; CHO RD-HGA16 TAAR1, Fluo-8 calcium fluorescence, antagonist;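 active means inhibition above a per-plate cutoff, the mean inhibition of test compounds on that plate plus 3 SD, cut at about 49% in these data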;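 further: 0% = DMSO plus EC80 beta-PEA response and 100% = DMSO alone without agonist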
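Test system: hTAAR1-expressing CHO RD-HGA16 cells, Gα16-coupled; Probe or stimulus: EC80 β-phenethylamine stimulus; Compound dosing: single nominal final test compound concentration of 3 µM; Timing: 140 s kinetic read after compound, 140 s after agonist; Signal: Fluo-8 calcium-sensitive fluorescence; Measure: % inhibition of agonist calcium response; Controls: DMSO and EC80 PEA controls.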
OX1R antag-2: blocks the human orexin 1 receptor; O43613; CHO/OX1R cells, Fluo-8 calcium fluorescence, orexin A; inhibition, % at 5 µM; 330,000 compounds, 0.43% hits; AID 434989;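 active means inhibition above its plate's threshold, mean inhibition of all tested compounds on the plate plus 3 SD, cut at about 37% in these data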;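 further: 0% = orexin A challenge wells and 100% = SB-334867-A antagonist wells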
GPR7 antag: blocks human GPR7 receptor signaling. inhibition, % at 4.4 µM. GPR7-expressing cells, fluorescence antagonist assay. 290,000 compounds, 1.1% hits. P48145. AID 1861; in the data active means inhibition above about 16%, passing the limit was not always enough;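 further: cells stimulated with the agonist NPW; 0% = agonist with vehicle and 100% = vehicle without agonist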
CHO parental Ca: signal in parental CHO cells, OX1R antagonist counter-screen. parental CHO-K1, ATP-induced calcium, Fluo-8 fluorescence. inhibition, % at 5.6 µM. 330,000 compounds, 0.63% hits. AID 463079;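 active means inhibition above that plate's mean sample inhibition plus 3 SD, cut at about 26% in these data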;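 further: 0% = ATP-challenged DMSO wells and 100% = DMSO wells without ATP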
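Assay system: parental CHO cells; Read-out basis: percent inhibition of ATP-evoked calcium rise, normalized to controls; Benchmarks: ATP and no-ATP DMSO wells; Compound dosing: single nominal dose of 5.6 µM per compound; Signal: Fluo-8 calcium dye fluorescence; Also added: ATP as calcium-mobilizing challenge; Repeats: singlicate.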
GPR7 antag cf: human GPR7 antagonism, confirmation assay; 2,400 compounds, 52% hits; shares compounds with GPR7 antag; AID 1952; GPR7-expressing cells, calcium fluorescence antagonist mode; inhibition, % at 4.4 µM; in the data active means inhibition above about 24%;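 further: stimulated with the GPR7 agonist NPW; 0% = agonist plus vehicle and 100% = vehicle alone without agonist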
MCHR1 antag: counter-screen for GPR7 antagonists: antagonists of human MCHR1; shares compounds with GPR7 antag; MCHR1-expressing cells, fluorescence antagonist assay; inhibition, % at 4.4 µM; 2,400 compounds, 62% hits; in the data active means inhibition above about 22%;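 further: 0% = vehicle with agonist and 100% = vehicle without agonist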
The depositor's hits bear a star; nt = no result given. The list is not random: actives were taken first. Their share in the collection is about 4.6%.

SMILES | OX1R antag-1 | TAAR1 agonist | TAAR1 antagonist | OX1R antag-2 | GPR7 antag | CHO parental Ca | GPR7 antag cf | MCHR1 antag
CC(NCc1cc(Br)ccc1OCC(=O)NCc1ccccc1)c1ccccc1 (configuration not stated) | 15 | 26 | -7 | 5 | 30* | -17 | 34* | 40*
O=C(Oc1cccc(C(=S)N2CCOCC2)c1)c1cccc([N+](=O)[O-])c1 | 17 | 12 | -1 | -19 | -1 | -12 | nt | nt
COc1cccc(C(c2nnnn2Cc2ccco2)N2CCN(c3cccc(C)c3C)CC2)c1OC (configuration not stated) | 21 | 6 | 21 | -5 | 23* | -19 | 14 | 60*
CCOc1ccc(N(CC(=O)NC2CCCC2)C(=O)CCC(=O)Nc2ccccn2)cc1 | 8 | 17 | 2 | -18 | -11 | -5 | nt | nt
CN(C)Cc1c(C(=O)N/N=C/c2ccccc2OCc2c(F)cccc2Cl)nnn1-c1nonc1N | 14 | 4 | 46 | -14 | 35* | -40 | 34* | 66*
N/C(=N\c1nc2c(c(=O)[nH]1)CCCC2)Nc1ccccc1 | 11 | 9 | 14 | -7 | 31* | -4 | 8 | 18
COc1cccc(Cn2c3ccc(NC(=O)Cc4cc(OC)ccc4OC)cc3c(=O)n2C)c1 | nt | 1 | 6 | nt | nt | nt | nt | nt
COc1ccc(N2CCN(C(=O)c3ccc(CS(=O)(=O)c4ccc(OC)cc4)o3)CC2)cc1 | 9 | 1 | 4 | -19 | 2 | -20 | nt | nt
CN(c1ccc(OCC(=O)N2CCCCC2)cc1)S(=O)(=O)c1cccs1 | 15 | 2 | 9 | -23 | 9 | -13 | nt | nt
O=C(Nc1cccc(-c2nnc(-c3ccco3)o2)c1)c1ccccc1 | 34 | 9 | 36 | -35 | -4 | -24 | nt | nt
O=C(c1cnccn1)N(Cc1cccs1)C1(C(=O)NC2CCCCC2)CCCCC1 | 38 | 0 | -24 | -23 | 41* | -20 | 30* | 30*
CCC(C)CCN1C(Nc2ccccc2)=NC[C@@H]1CC(C)C (some centres not stated) | 16 | 5 | 16 | -8 | 27 | -18 | nt | nt
CC(C)(C)c1cc(Cl)ccc1OCCOCCN1CCCC1 | -2 | 17 | 10 | -1 | 24* | -6 | 35* | 41*
CO/N=C(/CNC(=O)c1ccccc1Cl)c1ccc(Cl)cc1 | 16 | 0 | 11 | -14 | 0 | -19 | nt | nt
COc1ccc(NC(=O)Nc2cccc([N+](=O)[O-])c2)cc1Cl | 74* | 13 | 27 | 29 | 35* | 5 | 38* | 59*
COc1cc(CN2CCNC(=O)C2CC(=O)N(C)Cc2cccnc2)cc(OC)c1 (configuration not stated) | 18 | 0 | 2 | -18 | -1 | -20 | nt | nt
COC(=O)C1=C(O)CSC1=Nc1ccc(C)cc1 | 16 | 6 | -17 | -15 | -4 | -6 | nt | nt
CCOC(Cn1ccc(=O)[nH]c1=O)OCC | 5 | 2 | -10 | -6 | 27* | 1 | 0 | 14
Clc1ccc(OCCOCCN2CCc3ccccc3C2)c(Cl)c1 | 13 | 36 | -27 | -16 | 30* | -12 | 17 | 30*
CCC[C@@H](CN[C@@H](CNC)[C@H](C)CC)NCC1CCC(C(C)(C)C)CC1 (some centres not stated) | 23 | 19 | 8 | -27 | 47* | -8 | 51* | 64*
CC1CCCN(C(=S)Nc2ccc(S(=O)(=O)N3CCCCC3)cc2)C1 (configuration not stated) | 9 | 29 | -30 | -21 | -3 | -10 | nt | nt
Cc1ccc(NS(=O)(=O)c2ccc(C(=O)N3CCN(c4ncccn4)CC3)cc2)cc1 | 37 | 13 | 5 | 10 | 11 | 6 | nt | nt
CCCC(C)C(=O)Nc1ncc(S(=O)(=O)c2ccc([N+](=O)[O-])cc2)s1 (configuration not stated) | 12 | 89* | 62* | 28 | 65* | 30 | 70* | 87*
O=C(COc1ccc(Cl)cc1)Nc1ccc2c(c1)C(=O)NC2=O | 38 | 6 | -5 | 21 | 33* | 18 | 24* | 27*
CNC(=O)c1ccccc1Nc1ccc(SC(F)F)cc1 | 11 | 9 | 22 | 1 | 7 | -6 | nt | nt
SMILES | OX1R antag-1 | TAAR1 agonist | TAAR1 antagonist | OX1R antag-2 | GPR7 antag | CHO parental Ca | GPR7 antag cf | MCHR1 antag
Cc1ccc(S(=O)(=O)CCC(=O)OCC(=O)Nc2cc(F)ccc2C)cc1 | 15 | -1 | -13 | -16 | nt | -27 | nt | nt
Cc1ccc(C(C(=O)NC2CCCCC2)N2CCC3(CC2)OCCO3)cc1 (configuration not stated) | 11 | 3 | 9 | -21 | 12 | -3 | nt | nt
O=Nc1c(O)n(Cc2ccccc2)c2ccccc12 | 6 | 0 | -14 | -5 | -14 | 7 | nt | nt
COc1cccc(C(=O)Nc2ccc(C(=O)c3ccncc3)cc2)c1 | 20 | 12 | 13 | 13 | 23* | 8 | 23 | 47*
C=CCNCCCOc1ccc(Cl)cc1C(C)(C)C | 11 | 21 | -6 | -26 | 25* | -1 | 25* | 37*
Cc1ccc(NC(=O)CCc2nc(-c3cccs3)no2)c(Br)c1 | 10 | -1 | -13 | -15 | -13 | -18 | nt | nt
COc1ccc2[nH]c(=O)c(CN(CC3CCCO3)S(=O)(=O)c3ccccc3)cc2c1 (configuration not stated) | 15 | 14 | 41 | -21 | -19 | -31 | nt | nt
Cc1cc2c(cc(C(=O)OCC(=O)NCc3ccco3)n2C)s1 | 6 | 0 | -28 | -7 | 29* | 2 | 13 | 22*
O=C(Nc1ccc(-n2ccc(C(F)(F)F)n2)cc1)Nc1cccc(Cl)c1 | 31 | 13 | 34 | 57* | 21* | 22 | 42* | 71*
COC(=O)c1ccc(NC(=O)Nc2cccc(F)c2)cc1 | 55 | 39* | 4 | -3 | 32* | 23 | 54* | 65*
CCOc1ccc(N(C)S(=O)(=O)c2cc(-c3cc(C)no3)ccc2C)cc1 | 20 | 2 | 65* | 12 | 32* | 10 | 17 | 74*
O=C(COc1ccc(Cl)cc1)Nc1ccc(Cc2ccncc2)cc1 | 29 | 2 | 5 | -2 | 28* | 14 | 32* | 49*
C1=CCC(CN2CCN(C3CCCCCC3)CC2)CC1 (configuration not stated) | 16 | 2 | -17 | 14 | 30* | -7 | 23 | 38*
COc1ccc(CN(C)Cc2nc(Cc3cccc(F)c3)no2)c2cccnc12 | 25 | 12 | 5 | 19 | 30* | 25 | 22 | 43*

Screens (PubChem)
